The source made the active and inactive calls. The rule behind the calls is not given here.
How the values were obtained:
[1] = test system: Yersinia pseudotuberculosis; experiment: Effect on T3S in Yersinia pseudotuberculosis 3 pIB29 assessed as inhibition of light emission at 100 uM by luciferase reporter gene assay
Method in brief: (§1)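 Strain YPIII-pIB29 (yopE-luxAB transcriptional fusion, lacking YopH), grown overnight at ambient temperature in BHI with 5 mM EGTA and 20 mM MgCl2 to deplete calcium, then adjusted to OD600 0.15-0.25. Compounds in DMSO (≤1% final) at 100, 50, 20 or 10 µM final, in triplicate. Plates shaken 1 h at ambient temperature, then 2 h at 37 °C. Decanal added within 30 min and luminescence read at once. Result is % inhibition of light versus control.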

[2] = test system: Yersinia pseudotuberculosis; experiment: Effect on T3S in Yersinia pseudotuberculosis 3 pIB29 assessed as inhibition of light emission at 50 uM by luciferase reporter gene assay; method in brief: as §1
[3] = test system: Yersinia pseudotuberculosis; experiment: Effect on T3S in Yersinia pseudotuberculosis 3 pIB29 assessed as inhibition of light emission at 20 uM by luciferase reporter gene assay; method in brief: as §1
[4] = test system: Yersinia pseudotuberculosis; experiment: Effect on T3S in Yersinia pseudotuberculosis 3 pIB29 assessed as inhibition of light emission at 10 uM by luciferase reporter gene assay; method in brief: as §1
[5] = test system: Yersinia pseudotuberculosis; experiment: Growth inhibition of Yersinia pseudotuberculosis; assay type: functional, organism-based
Method in brief: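 Wild-type YPIII-pIB102 diluted to OD600 0.05-0.1 in BHI with 2.5 mM CaCl2. Grown at 37 °C with shaking, with compound at 10, 20, 50 or 100 µM. Absorbance read at 600 nm periodically, or at 595 nm hourly, over six hours and compared with the control growth curve.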

[6] = target: Tyrosine-protein phosphatase YopH (Yersinia pseudotuberculosis serotype I (strain IP32953)) (UniProt P08538); experiment: Inhibition of Yersinia pseudotuberculosis YP3-pIB102 YopH at 100 uM
Method in brief: (§2)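 Strain YPIII-pIB102 grown overnight at 26 °C in BHI with 25 µg/ml chloramphenicol. Diluted to OD600 0.08 in calcium-depleted BHI (5 mM EGTA, 20 mM MgCl2), with compound at 100, 50, 20 or 10 µM, and shaken 2 h at 37 °C. Culture aliquot added to 25 mM p-nitrophenyl phosphate, 40 mM MES pH 5.0 and 1.6 mM DTT for 15 min at 37 °C. Stopped with NaOH and read at A405. Triplicates; result is % inhibition of secreted YopH activity.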

[7] = target: Tyrosine-protein phosphatase YopH (Yersinia pseudotuberculosis serotype I (strain IP32953)) (UniProt P08538); experiment: Inhibition of Yersinia pseudotuberculosis YP3-pIB102 YopH at 50 uM; method in brief: as §2
[8] = target: Tyrosine-protein phosphatase YopH (Yersinia pseudotuberculosis serotype I (strain IP32953)) (UniProt P08538); experiment: Inhibition of Yersinia pseudotuberculosis YP3-pIB102 YopH at 20 uM; method in brief: as §2
[9] = target: Tyrosine-protein phosphatase YopH (Yersinia pseudotuberculosis serotype I (strain IP32953)) (UniProt P08538); experiment: Inhibition of Yersinia pseudotuberculosis YP3-pIB102 YopH at 10 uM; method in brief: as §2

Chain of Tyrosine-protein phosphatase YopH (Yersinia pseudotuberculosis serotype I (strain IP32953)) (P08538 whole entry): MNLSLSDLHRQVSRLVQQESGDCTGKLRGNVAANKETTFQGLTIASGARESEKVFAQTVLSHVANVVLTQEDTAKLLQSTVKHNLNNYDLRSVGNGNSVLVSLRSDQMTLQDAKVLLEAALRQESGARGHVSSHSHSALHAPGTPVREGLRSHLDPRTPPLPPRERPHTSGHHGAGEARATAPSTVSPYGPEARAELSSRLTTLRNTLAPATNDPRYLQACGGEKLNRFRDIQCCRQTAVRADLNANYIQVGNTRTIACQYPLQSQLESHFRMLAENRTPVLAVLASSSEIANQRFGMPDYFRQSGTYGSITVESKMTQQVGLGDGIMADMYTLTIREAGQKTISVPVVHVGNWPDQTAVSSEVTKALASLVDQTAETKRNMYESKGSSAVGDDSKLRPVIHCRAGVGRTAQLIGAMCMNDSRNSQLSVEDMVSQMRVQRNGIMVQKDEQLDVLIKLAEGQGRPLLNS

Compound | inhibition [1] [%] | inhibition [2] [%] | inhibition [3] [%] | inhibition [4] [%] | Activity [5] | inhibition [6] [%] | inhibition [7] [%] | inhibition [8] [%] | inhibition [9] [%]
COc1ccc(NC(=O)c2ccc(Cl)cc2NS(=O)(=O)c2cccc(F)c2)cc1 | 51 | 32 | 9 | 5 | inactive | – | – | – | –
O=C(Nc1ccc(Cl)c(Cl)c1)c1cc(F)c(F)cc1NS(=O)(=O)c1cccc([N+](=O)[O-])c1 | 90 | 79 | 33 | 9 | inactive | 81 | 74 | 67 | 26
O=C(Nc1ccc(Cl)cc1)c1ccccc1NS(=O)(=O)c1cccc2nsnc12 | 18 | 12 | 5 | -1 | inactive | – | – | – | –
O=C(Nc1ccc(F)cc1)c1ccc(Cl)cc1NS(=O)(=O)c1ccc(Cl)c(Cl)c1 | – | – | – | – | inactive | – | – | – | –
COc1ccc(NC(=O)c2ccc(Cl)cc2NS(=O)(=O)c2ccc(Cl)c(Cl)c2)cc1 | 72 | 72 | 67 | 43 | inactive | 34 | 35 | 60 | 35
O=C(Nc1ccc(F)c(F)c1)c1ccc(Cl)cc1NS(=O)(=O)c1cc(Cl)cc(Cl)c1O | 87 | 86 | 50 | 15 | inactive | – | – | – | –
O=C(Nc1ccc2c(c1)OCO2)c1ccc(Cl)cc1NS(=O)(=O)c1ccccc1 | 15 | 10 | 7 | 4 | inactive | 34 | 25 | 19 | 14
CN(C)c1ccc(NC(=O)c2cc(Cl)ccc2NS(=O)(=O)c2ccccc2)cc1 | 1 | 2 | 1 | 0 | inactive | – | – | – | –
O=C(Nc1ccc(Cl)c(Cl)c1)c1cc(Cl)ccc1NS(=O)(=O)c1cccc2nsnc12 | 62 | 69 | 68 | 48 | inactive | 63 | 66 | 62 | 19
O=C(Nc1ccc(Cl)c(Cl)c1)c1ccc(Cl)cc1NS(=O)(=O)c1cccc2nsnc12 | 68 | 71 | 61 | 35 | inactive | – | – | – | –
Cc1ccc(S(=O)(=O)Nc2cc(F)c(F)cc2C(=O)Nc2ccc(Cl)c(Cl)c2)cc1 | 2 | 1 | 9 | 57 | inactive | – | – | – | –
O=C(Nc1ccccc1)c1cc(Cl)ccc1NS(=O)(=O)c1cccc2nsnc12 | 20 | 9 | 1 | -2 | inactive | – | – | – | –
O=C(Nc1ccc(Cl)c(Cl)c1)c1ccccc1NS(=O)(=O)c1cccc2nsnc12 | 13 | 11 | 10 | 5 | inactive | – | – | – | –
O=C(Nc1ccc(F)c(F)c1)c1ccc(Cl)cc1NS(=O)(=O)c1cccc2nsnc12 | 63 | 50 | 17 | 9 | inactive | – | – | – | –
O=C(Nc1cccc(Cl)c1)c1cc(Cl)ccc1NS(=O)(=O)c1cccc2nsnc12 | 55 | 47 | 13 | 3 | inactive | – | – | – | –
O=C(Nc1ccc(F)cc1)c1cc(Cl)ccc1NS(=O)(=O)c1cc(Cl)cc(Cl)c1O | 88 | 79 | 43 | 13 | inactive | – | – | – | –
O=C(Nc1ccc(F)cc1)c1cc(F)c(F)cc1NS(=O)(=O)c1cccc(F)c1 | 75 | 71 | 51 | 22 | inactive | 70 | 63 | 54 | 27
O=C(Nc1ccc(Cl)c(Cl)c1)c1cc(F)c(F)cc1NS(=O)(=O)c1cc(Cl)cc(Cl)c1O | 92 | 92 | 85 | 69 | inactive | 81 | 80 | 82 | 57
O=C(Nc1ccc2cccnc2c1)c1cc(Cl)ccc1NS(=O)(=O)c1ccc(Cl)c(Cl)c1 | 52 | 59 | 51 | 18 | inactive | – | – | – | –
CN(C)c1ccc(NC(=O)c2cc(Cl)ccc2NS(=O)(=O)c2cccc([N+](=O)[O-])c2)cc1 | 7 | 8 | 4 | 3 | inactive | – | – | – | –
O=C(Nc1ccc(F)c(Cl)c1)c1cc(Cl)ccc1NS(=O)(=O)c1ccc(Cl)c(Cl)c1 | – | – | – | – | inactive | – | – | – | –
O=C(Nc1ccc2cccnc2c1)c1cc(Cl)ccc1NS(=O)(=O)c1ccccc1 | 10 | 7 | 2 | 0 | inactive | – | – | – | –
O=C(Nc1ccc(Cl)c(Cl)c1)c1cc(Cl)ccc1NS(=O)(=O)c1ccccc1 | 70 | 73 | 70 | 58 | inactive | – | – | – | –
O=C(Nc1ccc(F)c(F)c1)c1cc(F)c(F)cc1NS(=O)(=O)c1cccc([N+](=O)[O-])c1 | 49 | 23 | 2 | -2 | inactive | – | – | – | –
O=C(Nc1ccc(Cl)c(Cl)c1)c1cc(F)c(F)cc1NS(=O)(=O)c1cccc2nsnc12 | 80 | 66 | 39 | 9 | inactive | – | – | – | –
O=C(Nc1ccc2c(c1)OCO2)c1ccc(Cl)cc1NS(=O)(=O)c1ccc(Cl)c(Cl)c1 | 69 | 74 | 66 | 37 | inactive | 59 | 64 | 60 | 33
CC(=O)c1ccc(S(=O)(=O)Nc2cc(Cl)ccc2C(=O)Nc2ccc(F)c(Cl)c2)cc1 | 72 | 70 | 33 | 11 | inactive | – | – | – | –

Source: ChEMBL document CHEMBL1137500, “Inhibitors of type III secretion in Yersinia: design, synthesis and multivariate QSAR of 2-arylsulfonylamino-benzanilides” (Bioorg Med Chem, 2007)
